Measured values reported in ChEMBL document CHEMBL1255327, “Carbapenem-resistant Acinetobacter baumannii isolates from Tunisia producing the OXA-58-like carbapenem-hydrolyzing oxacillinase OXA-97” (2008).
Values after ≈ are worked out from the molar mass of the structure shown.

How the values were obtained:
Acinetobacter baumannii [1] = assay: Activity of Acinetobacter baumannii phenotype 1 beta-lactamase assessed per mg of protein at 100 uM
How it was run: (§1)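 Crude extracts made by sonication from A. baumannii clinical isolates and from E. coli TOP10 recombinants expressing OXA-97 or OXA-58. Specific activity measured against imipenem, meropenem, cephalothin, ceftazidime, oxacillin and benzylpenicillin, each at 100 μM final. Values are means of three independent experiments; standard deviations within 10% of means.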

Acinetobacter baumannii [2] = assay: Activity of Acinetobacter baumannii phenotype 2 beta-lactamase assessed per mg of protein at 100 uM; how it was run: as §1
Acinetobacter baumannii [3] = assay: Activity of Acinetobacter baumannii MAD beta-lactamase assessed per mg of protein at 100 uM; how it was run: as §1
Escherichia coli [4] = assay: Activity of Escherichia coli TOP10 beta-lactamase OXA-58 assessed per mg of protein at 100 uM; how it was run: as §1
Escherichia coli [5] = assay: Activity of Escherichia coli TOP10 beta-lactamase OXA-97 assessed as specific activity per mg of protein at 100 uM; how it was run: as §1
Acinetobacter baumannii [6] = assay: Antibacterial activity against Acinetobacter baumannii phenotype 1 […]; format: functional
How it was run: (§2)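 Disk diffusion on Mueller-Hinton agar plates with β-lactam and non-β-lactam antibiotic disks, interpreted per CLSI guidelines.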

Acinetobacter baumannii [7] = assay: Antibacterial activity against Acinetobacter baumannii phenotype 2 […]; format: functional; how it was run: as §2
Acinetobacter baumannii [8] = assay: Antibacterial activity against Acinetobacter baumannii MAD […]; format: functional
Escherichia coli [9] = assay: Antibacterial activity against Escherichia coli TOP10 harboring pOXA-58; format: functional
Escherichia coli [10] = assay: Antibacterial activity against Escherichia coli TOP10 harboring pOXA-97; format: functional
Acinetobacter baumannii [11] = assay: Antibacterial activity against Acinetobacter baumannii CIP7010 by disk diffusion method; format: functional; how it was run: as §2
Acinetobacter baumannii [12] = assay: Antibacterial activity against Acinetobacter baumannii CIP7010 harboring pOXA-97 by disk diffusion method; format: functional
How it was run: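 Disk diffusion on Mueller-Hinton agar with β-lactam and non-β-lactam disks, per CLSI guidelines. The strain is an electroporation transformant of recipient CIP7010, with clinical isolates A1 and A2 as plasmid donors, selected on Trypticase soy agar containing 50 μg/ml ticarcillin.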

[13] = Antibacterial activity against Escherichia coli DH10B; format: functional, Escherichia coli str. K-12 substr. DH10B
[14] = Antibacterial activity against Escherichia coli DH10B harboring pOXA-97; format: functional, Escherichia coli str. K-12 substr. DH10B
Acinetobacter baumannii [15] = assay: Antibacterial activity against Acinetobacter baumannii phenotype 1 […] in presence of 4 ug/ml clavulanic acid; format: functional
Acinetobacter baumannii [16] = assay: Antibacterial activity against Acinetobacter baumannii phenotype 2 […] in presence of 4 ug/ml clavulanic acid; format: functional
Acinetobacter baumannii [17] = assay: Antibacterial activity against Acinetobacter baumannii MAD […] in presence of 4 ug/ml clavulanic acid; format: functional
Escherichia coli [18] = assay: Antibacterial activity against Escherichia coli TOP10 harboring pOXA-58 in presence of 4 ug/ml clavulanic acid; format: functional
Escherichia coli [19] = assay: Antibacterial activity against Escherichia coli TOP10 harboring pOXA-97 in presence of 4 ug/ml clavulanic acid; format: functional
Acinetobacter baumannii [20] = assay: Antibacterial activity against Acinetobacter baumannii CIP7010 by disk diffusion method in presence of 4 ug/ml clavulanic acid; format: functional
Escherichia coli [21] = assay: Antibacterial activity against Escherichia coli DH10B in presence of 4 ug/ml clavulanic acid; format: functional; settings: K-12 DH10B
[22] = Antibacterial activity against Escherichia coli DH10B harboring pOXA-97 in presence of 4 ug/ml clavulanic acid; format: functional, Escherichia coli str. K-12 substr. DH10B

SMILES	Activity (Acinetobacter baumannii [1])	Activity (Acinetobacter baumannii [2])	Activity (Acinetobacter baumannii [3])	Activity (Escherichia coli [4])	Activity (Escherichia coli [5])	MIC (Acinetobacter baumannii [6])	MIC (Acinetobacter baumannii [7])	MIC (Acinetobacter baumannii [8])	MIC (Escherichia coli [9])	MIC (Escherichia coli [10])	MIC (Acinetobacter baumannii [11])	MIC [13]	MIC [14]	further results
CC(=O)OCC1=C(C(=O)O)N2C(=O)[C@@H](NC(=O)Cc3cccs3)[C@H]2SC1	20 mU/mg	10 mU/mg	15 mU/mg	15 mU/mg	20 mU/mg	–	–	–	–	–	–	–	–	–
C[C@@H](O)[C@H]1C(=O)N2C(C(=O)O)=C(S[C@@H]3CN[C@H](C(=O)N(C)C)C3)[C@H](C)[C@H]12 [MEROPENEM]	1.7 mU/mg	–	1.5 mU/mg	1 mU/mg	1 mU/mg	16 µg/mL (≈ 41.7 µM)	16 µg/mL (≈ 41.7 µM)	> 64 µg/mL	0.12 µg/mL (≈ 0.313 µM)	0.12 µg/mL (≈ 0.313 µM)	0.25 µg/mL (≈ 0.652 µM)	0.06 µg/mL (≈ 0.156 µM)	0.5 µg/mL (≈ 1.3 µM)	MIC (Acinetobacter baumannii [12]): 2 µg/mL (≈ 5.22 µM)
CC1(C)S[C@@H]2[C@H](NC(=O)Cc3ccccc3)C(=O)N2[C@H]1C(=O)O	220 mU/mg	210 mU/mg	170 mU/mg	150 mU/mg	220 mU/mg	–	–	–	–	–	–	–	–	–
CC1(C)S[C@@H]2[C@H](NC(=O)[C@H](N)c3ccccc3)C(=O)N2[C@H]1C(=O)O [AMPICILLIN]	–	–	–	–	–	> 512 µg/mL	> 512 µg/mL	> 512 µg/mL	> 512 µg/mL	> 512 µg/mL	> 512 µg/mL	4 µg/mL (≈ 11.4 µM)	> 512 µg/mL	MIC (Acinetobacter baumannii [15]): > 512 µg/mL; MIC (Acinetobacter baumannii [16]): > 512 µg/mL; MIC (Acinetobacter baumannii [17]): > 512 µg/mL; MIC (Escherichia coli [18]): 128 µg/mL; MIC (Escherichia coli [19]): 128 µg/mL; MIC (Acinetobacter baumannii [20]): 512 µg/mL; MIC (Escherichia coli [21]): 4 µg/mL; MIC [22]: 128 µg/mL
Cc1onc(-c2ccccc2)c1C(=O)N[C@@H]1C(=O)N2[C@@H]1SC(C)(C)[C@@H]2C(=O)O	230 mU/mg	–	230 mU/mg	210 mU/mg	220 mU/mg	–	–	–	–	–	–	–	–	–
